This passage reports IC50 results from ChEMBL document CHEMBL1148494, “Comparison between 5,10,15,20-tetraaryl- and 5,15-diarylporphyrins as photosensitizers: synthesis, photodynamic activity, and quantitative structure-activity relationship modeling” (J Med Chem, 2006).

The structures appear in SMILES notation. “And” between values parts separate entries of the source, which are not always exact repeats. Equal values may be shown once.

The test concerns HCT-116. Nature of the test: Cytotoxicity against human HCT116 cell line. Format: functional, cell-based. The gist of the method:
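HCT116 cells kept in DMEM, seeded at 5 × 10⁴ cells/mL, grown 48 h, then exposed to a range of PS concentrations for 24 h. PS medium swapped for PBS; visible light from a tungsten-halogen lamp for 2 h (22 mW/cm², 158.4 J/cm²). Then 24 h at 37 °C in drug-free medium. MTT 0.4 mg/mL final for 3 h; formazan in DMSO read at 570 nm. IC50 by nonlinear regression, mean of three replicates ± SE.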
Consider `COc1ccc(-c2c3nc(cc4ccc([nH]4)c(-c4ccc(OC)cc4)c4nc(cc5ccc2[nH]5)C=C4)C=C3)cc1`, for which the IC50 was 0.0274 µg/mL and 52.5 nM.

`COc1cc(-c2c3nc(cc4ccc([nH]4)c(-c4cc(OC)c(OC)c(OC)c4)c4ccc(cc5nc2C=C5)[nH]4)C=C3)cc(OC)c1OC`: the half-inhibitory concentration (IC50) is 0.00632 µg/mL and 9.84 nM.

Take `COc1ccc(-c2c3nc(c(-c4ccc(OC)cc4)c4ccc([nH]4)c(-c4cc(OC)c(OC)c(OC)c4)c4nc(c(-c5ccc(OC)cc5)c5ccc2[nH]5)C=C4)C=C3)cc1`: the IC50 is > 1.5 µg/mL and > 1.89 µM.

On to `COc1ccc(-c2c3nc(cc4ccc([nH]4)c(-c4cc(OC)c(OC)c(OC)c4)c4nc(cc5ccc2[nH]5)C=C4)C=C3)cc1`, for which the IC50 was 0.00903 µg/mL and 15.5 nM.

For `COc1cc(-c2c3nc(c(-c4ccccc4)c4ccc([nH]4)c(-c4ccccc4)c4nc(c(-c5ccccc5)c5ccc2[nH]5)C=C4)C=C3)cc(OC)c1OC`, the IC50 is 0.709 µg/mL and 1.01 µM.

As for `Oc1cc(-c2c3nc(cc4ccc([nH]4)c(-c4ccccc4)c4nc(cc5ccc2[nH]5)C=C4)C=C3)cc(O)c1O`, the concentration for half-maximal inhibition (IC50) was 0.00497 µg/mL and 9.75 nM.

As to `Oc1cc(-c2c3nc(c(-c4ccccc4)c4ccc([nH]4)c(-c4ccccc4)c4nc(c(-c5ccccc5)c5ccc2[nH]5)C=C4)C=C3)cc(O)c1O`, the IC50 is 0.0353 µg/mL and 53.3 nM.

In the case of `Oc1cccc(-c2c3nc(c(-c4cccc(O)c4)c4ccc([nH]4)c(-c4cccc(O)c4)c4nc(c(-c5cccc(O)c5)c5ccc2[nH]5)CC4)C=C3)c1` [TEMOPORFIN], the IC50 is 0.00517 µg/mL and 7.6 nM.

In the case of `COc1cc(-c2c3nc(cc4ccc(cc5nc(cc6ccc2[nH]6)C=C5)[nH]4)C=C3)cc(OC)c1OC`, the half-maximal inhibitory concentration (IC50) is 0.00229 µg/mL and 4.8 nM.

Consider `Oc1ccc(-c2c3nc(cc4ccc([nH]4)c(-c4ccccc4)c4nc(cc5ccc2[nH]5)C=C4)C=C3)cc1`, for which the IC50 was 0.00335 µg/mL and 7.01 nM.

As for `COc1ccc(-c2c3nc(cc4ccc([nH]4)c(-c4ccccc4)c4nc(cc5ccc2[nH]5)C=C4)C=C3)cc1`, the IC50 is 0.00606 µg/mL and 12.3 nM.

Take `Oc1ccc(-c2c3nc(c(-c4ccccc4)c4ccc([nH]4)c(-c4ccccc4)c4nc(c(-c5ccccc5)c5ccc2[nH]5)C=C4)C=C3)cc1`: the IC50 is 0.145 µg/mL and 230 nM.

Take `COc1cccc(-c2c3nc(c(-c4ccccc4)c4ccc([nH]4)c(-c4ccccc4)c4nc(c(-c5ccccc5)c5ccc2[nH]5)C=C4)C=C3)c1`: the half-inhibitory concentration (IC50) was 0.0998 µg/mL and 155 nM.

Take `Oc1cccc(-c2c3nc(cc4ccc([nH]4)c(-c4cccc(O)c4)c4nc(cc5ccc2[nH]5)C=C4)C=C3)c1`: the half-inhibitory concentration (IC50) was 0.00351 µg/mL and 7.09 nM.

With `COc1cccc(-c2c3nc(cc4ccc([nH]4)c(-c4cccc(OC)c4)c4nc(cc5ccc2[nH]5)C=C4)C=C3)c1`, the half-maximal inhibitory concentration (IC50) was 0.0129 µg/mL and 24.7 nM.

For `COc1ccc(-c2c3nc(c(-c4ccccc4)c4ccc([nH]4)c(-c4ccccc4)c4nc(c(-c5ccccc5)c5ccc2[nH]5)C=C4)C=C3)cc1`, the half-maximal inhibitory concentration (IC50) is 0.894 µg/mL and 1.39 µM.

With `COc1ccc(-c2c3nc(cc4ccc(cc5nc(cc6ccc2[nH]6)C=C5)[nH]4)C=C3)cc1`, the concentration for half-maximal inhibition (IC50) is 0.00077 µg/mL and 1.85 nM.

Turning to `COc1cccc(-c2c3nc(cc4ccc([nH]4)c(-c4ccccc4)c4nc(cc5ccc2[nH]5)C=C4)C=C3)c1`, the concentration for half-maximal inhibition (IC50) was 0.00293 µg/mL and 5.94 nM.

In the case of `C1=Cc2cc3ccc([nH]3)c(-c3ccccc3)c3ccc(cc4nc(cc1n2)C=C4)[nH]3`, the IC50 was 0.00123 µg/mL and 3.2 nM.

For the molecule `COc1cc(-c2c3nc(cc4ccc([nH]4)c(-c4ccccc4)c4nc(cc5ccc2[nH]5)C=C4)C=C3)cc(OC)c1OC`, the half-maximal inhibitory concentration (IC50) is 0.00428 µg/mL and 7.75 nM.

As for `Oc1cccc(-c2c3nc(cc4ccc([nH]4)c(-c4ccccc4)c4nc(cc5ccc2[nH]5)C=C4)C=C3)c1`, the IC50 was 0.00051 µg/mL and 1.06 nM.

For the molecule `C1=Cc2nc1cc1ccc([nH]1)c(-c1ccccc1)c1ccc(cc3nc(c2-c2ccccc2)CC3)[nH]1`, the IC50 was 0.00151 µg/mL and 3.26 nM.

Consider `COc1cccc(-c2c3nc(cc4ccc([nH]4)c(-c4cc(OC)c(OC)c(OC)c4)c4nc(cc5ccc2[nH]5)C=C4)C=C3)c1`, for which the IC50 is 0.00921 µg/mL and 15.8 nM.

For the molecule `Oc1cccc(-c2c3nc(c(-c4ccccc4)c4ccc([nH]4)c(-c4ccccc4)c4nc(c(-c5ccccc5)c5ccc2[nH]5)C=C4)C=C3)c1`, the IC50 was 0.217 µg/mL and 344 nM.

Consider `C1=Cc2nc1cc1ccc([nH]1)c(-c1ccccc1)c1nc(cc3ccc([nH]3)c2-c2ccccc2)C=C1`, for which the IC50 was 0.00263 µg/mL and 5.66 nM.
